According to ChEMBL document CHEMBL3091382, “The chemical synthesis and cytotoxicity of new sulfur analogues of 2-methoxy-lysophosphatidylcholine” (Bioorg Med Chem Lett, 2013):

Tests used:
[1] = Cytotoxicity against mouse betaTC3 cells assessed as cell viability at 25 uM after 24 hrs by MTT assay relative to control; format: cell-based, Beta-TC3; settings: read-out: Activity
Outline: (§1)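 βTC-3 insulinoma cells seeded at 10,000 per well and cultured 24 and 48 h before exposure to natural LPC species or 2-methoxy sulfur analogues at 10 or 25 µM. Incubation for 24 or 48 h. Viability measured by MTT colorimetric assay and expressed as % of untreated cells, mean ± SD of four independent experimental repeats.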

[2] = Cytotoxicity against mouse betaTC3 cells assessed as cell viability at 25 uM after 48 hrs by MTT assay relative to control; format: cell-based, Beta-TC3; settings: read-out: Activity; outline: as §1
[3] = Cytotoxicity against mouse betaTC3 cells assessed as cell viability at 10 uM after 48 hrs by MTT assay relative to control; format: cell-based, Beta-TC3; settings: read-out: Activity; outline: as §1
[4] = Cytotoxicity against mouse betaTC3 cells assessed as cell viability at 10 uM after 24 hrs by MTT assay relative to control; format: cell-based, Beta-TC3; settings: read-out: Activity; outline: as §1
[5] = Cytotoxicity against mouse betaTC3 cells assessed as cellular membrane damage at 25 uM after 24 hrs by LDH release assay; format: cell-based; settings: beta-tc3, 24 h
Outline: (§2)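 βTC-3 insulinoma cells seeded at 10,000 per well and cultured 24 or 48 h, then exposed to compound for 24 h. LDH in the medium measured as a marker of membrane damage. Release expressed as percentage of that from cells given methanol alone. Mean ± SD, n = 4; significance taken at p < 0.05.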

[6] = Cytotoxicity against mouse betaTC3 cells assessed as cellular membrane damage at 10 uM after 24 hrs by LDH release assay; format: cell-based; settings: beta-tc3, 24 h; outline: as §2

SMILES | viability at 24 h, 25 µM [1] | viability at 48 h, 25 µM [2] | viability at 48 h, 10 µM [3] | viability at 24 h, 10 µM [4] | Activity [5] | Activity [6]
CCCCCCCCCCCCCCCCCC(=O)OCC(COP(=S)([S-])OCC[N+](C)(C)C)OC (racemic) | 63.1% | 38.9% | 96.8% | 85.8% | – | –
CCCCCCCCCCCC(=O)OCC(COP(=S)([S-])OCC[N+](C)(C)C)OC (racemic) | 83.7% | 41.8% | 98.2% | 87.1% | – | –
CCCCCCCCCCCC(=O)OC[C@@H](O)COP(=O)([O-])OCC[N+](C)(C)C [LYSOPHOSPHATIDYLCHOLINE] | 83% | 67.1% | 86.1% | 106% | 16.8% | –
CCCCCCCCCCCCCC(=O)OCC(COP(=S)([S-])OCC[N+](C)(C)C)OC (racemic) | 64.7% | 35.8% | 87.9% | 104% | – | –
CCCCCCCCCCCCCCCC(=O)OCC(COP(=O)([S-])OCC[N+](C)(C)C)OC (racemic) | 60.4% | 44.2% | 87.7% | 105% | – | –
CCCCCCCCCCCCCC(=O)OC[C@@H](O)COP(=O)([O-])OCC[N+](C)(C)C [LYSOPHOSPHATIDYLCHOLINE] | 26.3% | 7.5% | 53.1% | 75.5% | – | Toxic
CCCCCCCC/C=C\CCCCCCCC(=O)OCC(COP(=S)([S-])OCC[N+](C)(C)C)OC (racemic) | 111% | 112% | 95.9% | 90.5% | – | –
CCCCCCCCCCCCCCCCCC(=O)OC[C@@H](O)COP(=O)([O-])OCC[N+](C)(C)C | 38.7% | 29.5% | 59.3% | 88.8% | – | Toxic
CCCCCCCCCCCCCCCC(=O)OCC(COP(=S)([S-])OCC[N+](C)(C)C)OC (racemic) | 58.7% | 37.4% | 100% | 112% | – | –
CCCCCCCCCCCC(=O)OCC(COP(=O)([S-])OCC[N+](C)(C)C)OC (racemic) | 90.7% | 71.1% | 106% | 90.2% | – | –
CCCCCCCCCCCCCC(=O)OCC(COP(=O)([S-])OCC[N+](C)(C)C)OC (mixture of isomers) | 73.7% | 41.1% | 101% | 112% | – | –
CCCCCCCC/C=C\CCCCCCCC(=O)OC[C@@H](O)COP(=O)([O-])OCC[N+](C)(C)C | 81.1% | 68.5% | 93.4% | 130% | 9.04% | –
CCCCCCCCCCCCCCCCCC(=O)OCC(COP(=O)([S-])OCC[N+](C)(C)C)OC (mixture of isomers) | 82.9% | 50.9% | 61.4% | 90.3% | – | –
CCCCCCCC/C=C\CCCCCCCC(=O)OCC(COP(=O)([S-])OCC[N+](C)(C)C)OC (racemic) | 144% | 133% | 92.4% | 121% | – | –
CCCCCCCCCCCCCCCC(=O)OC[C@@H](O)COP(=O)([O-])OCC[N+](C)(C)C | 29.7% | 20.1% | 59.8% | 73.1% | 16.8% | Toxic
